Source: PubChem
MrgX1 antag = human MrgX1 receptor antagonism, primary screen. Q96LB2. MRGX1-HEK293 calcium flux, Fluo-4, BAM8-22 antagonism; stronger effect = lower value. B-score at 10 µM. 310,000 compounds, 1.3% hits;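 active means calcium-response B-score plate-corrected more than 3 library SD below zero, starting fluorescence within 5 deviations, no agonist response on first addition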;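 further: peak minus trough fluorescence over baseline after final BAM8-22 challenge near maximal dose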
Target sequence (Q96LB2 whole entry, looked up): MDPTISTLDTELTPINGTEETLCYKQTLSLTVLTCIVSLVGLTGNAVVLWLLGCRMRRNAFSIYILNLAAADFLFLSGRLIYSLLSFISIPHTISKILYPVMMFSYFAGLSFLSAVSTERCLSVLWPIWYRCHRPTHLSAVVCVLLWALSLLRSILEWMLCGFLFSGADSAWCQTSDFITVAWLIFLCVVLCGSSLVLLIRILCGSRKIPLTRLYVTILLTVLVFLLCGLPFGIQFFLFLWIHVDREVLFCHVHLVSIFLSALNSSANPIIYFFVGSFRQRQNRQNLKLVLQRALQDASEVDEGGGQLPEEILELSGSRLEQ
MrgX1 PAM = human MrgX1 positive allosteric modulation, primary screen. B-score at 10 µM. 310,000 compounds, 0.63% hits. Q96LB2. MrgX1-HEK293, Fluo-4 calcium flux, FDSS; stronger effect = higher value. AID 588675;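 active means plate-corrected calcium response at least 3 library SD above typical, normal starting fluorescence, not activating the receptor alone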;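 further: compound read alongside a low EC10 to EC30 dose of BAM8-22 agonist; peak minus trough fluorescence over baseline measured at the second addition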
Kir21 inh = inhibitors of mouse Kir2.1 inward-rectifier potassium channel | B-score at 10 µM | HEK293-Kir2.1, FluxOR thallium flux fluorescence; stronger effect = lower value | 310,000 compounds, 0.85% hits;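 active means fluorescence ratio B-score at or below minus 3 SD of library scores, with starting-brightness B-score within 2 SD, cut at about -4.2 in these data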;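 further: channel flux triggered by added potassium and thallium sulfate stimulus; B-score of peak minus minimum fluorescence over baseline after thallium stimulus; more negative B-score means stronger Kir2.1 block with less thallium influx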
RGS4 block = inhibitors of human RGS4; HEK293 M3R/RGS4 inducible, Fluo-4 calcium flux; stronger effect = higher value; triggered by carbachol at its EC20; 310,000 compounds, 0.45% hits; P49798; B-score at 10 µM;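 active means B-score, a plate-corrected calcium signal, over three deviations above library mean, with baseline fluorescence within five deviations of library mean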;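 further: RGS4 expression induced by doxycycline in cells with stable M3 receptor; B-score is computed from the integrated fluorescence ratio over baseline after carbachol; higher B-score means a larger calcium signal and so more RGS4 inhibition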
Target sequence (P49798 whole entry, looked up): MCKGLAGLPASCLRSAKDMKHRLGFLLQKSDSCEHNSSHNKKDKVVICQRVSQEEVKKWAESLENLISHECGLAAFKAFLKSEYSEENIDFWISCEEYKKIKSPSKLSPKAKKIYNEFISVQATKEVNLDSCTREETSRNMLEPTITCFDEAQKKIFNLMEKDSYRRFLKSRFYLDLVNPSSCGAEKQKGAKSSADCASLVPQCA
RGS4 act = RGS4 potentiation or activation; HEK293 M3R/inducible RGS4, carbachol calcium flux Fluo4; stronger effect = lower value; B-score at 10 µM; 310,000 compounds, 0.92% hits;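 active means B-score of the integrated calcium signal more than 4 SD below the library mean, with starting fluorescence not abnormally high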;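 further: negative B-score means reduced calcium response which marks RGS4 activation or potentiation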
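Assay system: HEK293 FlpIn-TREx cells, stable M3R, doxycycline-inducible RGS4 / Probe or stimulus: carbachol, ECmax concentration / Times: overnight RGS4 induction, 30 min dye load 37 °C, 20 min compound RT / Signal: kinetic calcium fluorescence imaging with Fluo4-AM dye, 2 µM / Measure: Agonist-evoked peak-minus-minimum fluorescence over baseline, integrated ratio, B score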
MrgX1 agonist = human MrgX1 receptor agonism, primary screen; Q96LB2; MrgX1-HEK293 cells, Fluo-4 calcium fluorescence, agonist mode; stronger effect = higher value; B-score at 10 µM; 310,000 compounds, 0.44% hits; AID 588627;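 active means calcium response B-score plate-corrected fluorescence ratio at least 3 library SD, with starting fluorescence B-score inside 5 SD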
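Material: HEK293 cells stably expressing human MrgX1 receptor | Quantity: 15,000 cells per well | Times: Cells plated overnight, dye loaded 0.5 h 37 °C, 0.5 h room temperature | Measured by: Kinetic Fluo-4 NW fluorescence of intracellular calcium | Control set: Positive and negative controls per plate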
MrgX1 ag reconf = human MrgX1 agonism, re-confirmation screen; shares compounds with MrgX1 agonist; MrgX1-HEK293, Fluo-4 calcium fluorescence, FDSS; activation, % at 10 µM; 600 compounds, 78% hits; AID 602412;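 active means calcium signal rise, corrected for plate position, at least 3 library SD high, with starting brightness within 5 such deviations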
HEK293 Ca flux = MrgX1 antagonist counter-screen hit in parental HEK293 cells. fluorescence ratio F(max-min)/F0 at 10 µM. Fluo-4 calcium fluorescence, FDSS. AID 624111. shares compounds with MrgX1 antag. 4,000 compounds, 2% hits;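 active means duplicate-averaged calcium fluorescence ratio at least three times the standard deviation of buffer wells, a nonspecific response in parental cells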
HEK293 Ca counter = MrgX1 allosteric activator counter-screen hit in parental HEK293 cells. shares compounds with MrgX1 antag. parental HEK293 calcium flux, Fluo-4 fluorescence ratio; stronger effect = higher value. fluorescence ratio F(max-min)/F0 at 10 µM. 4,000 compounds, 0.4% hits. AID 624114;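 active means calcium fluorescence ratio, averaged over duplicates, at least 3 SD of the buffer-well ratio, meaning a nonspecific response in receptor-free cells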;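 further: untransfected parental HEK293 lacking MrgX1 used as counterscreen for MrgX1 allosteric activators; fluorescence change taken during the second addition on a kinetic imager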
HEK293 Ca cntr2 = MrgX1 activator counter-screen hit in parental HEK293 cells. 4,000 compounds, 8.7% hits. Fluo-4 calcium fluorescence (FDSS); stronger effect = higher value. shares compounds with MrgX1 antag. fluorescence ratio F(max-min)/F0 at 10 µM;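 active means calcium fluorescence ratio at least three times the spread of buffer wells, meaning a non-specific response in parental cells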
* hit, by the source's call; i = inactive; / = no result given. Only some compounds are listed: those with a hit (about 4.1% of all), similar ones and a draw of the others.

SMILES	MrgX1 antag	MrgX1 PAM	Kir21 inh	RGS4 block	RGS4 act	MrgX1 agonist	MrgX1 ag reconf	HEK293 Ca flux	HEK293 Ca counter	HEK293 Ca cntr2
CN(C)S(=O)(=O)c1cccc(-n2sc3ccccc3c2=O)c1	i	i	/	/	/	36.7*	225.1%*	i	i	49.7*
NS(=O)(=O)c1ccc(CCNC(=O)CSc2nc3ccsc3c(=O)n2CCCCCC(=O)O)cc1	i	i	0.24	i	i	i	/	/	/	/
COC(=O)c1ccc(Nc2ccc3nonc3c2[N+](=O)[O-])cc1	i	i	-2.31	i	i	i	/	/	/	/
COc1ccc(-n2c(SCc3ccc([N+](=O)[O-])cc3)nnc2-c2ccccc2)cc1	i	i	-0.75	i	i	i	/	/	/	/
O=C(O)C(NC(=O)C1CCCN1C(=O)OCc1ccccc1)c1ccccc1 (centres undefined)	i	i	-0.18	i	i	i	/	/	/	/
COc1ccc(-c2csc(Nc3ccc(S(N)(=O)=O)cc3)n2)cc1	i	i	-1.11	i	i	i	/	/	/	/
COc1cccc(C2=NN(C(=O)c3ccco3)C(O)(C(F)(F)F)C2)c1 (centres undefined)	i	i	0.61	i	i	i	/	/	/	/
CCn1c(SCC(=O)Nc2cccc(O)c2)nc2c1c(=O)n(C)c(=O)n2C	i	i	0.7	i	i	i	/	/	/	/
Cc1ccc(C(=O)NNC(=S)NC(=O)c2ccco2)cc1	i	i	0.59	i	i	135*	680.5%*	i	i	123*
CCn1nc(NS(=O)(=O)c2ccccc2[N+](=O)[O-])c2cc3cccc(C)c3nc21	i	i	2.15	i	i	i	/	/	/	/
COc1ccc2c(c1)cc(C(=O)N/N=C/c1c(O)c(C(=O)O)cc3ccccc13)n2C	i	i	-1.45	i	i	i	/	/	/	/
CC1(C)CC(=O)c2c(-c3cccnc3)n[nH]c2C1	i	i	0.13	i	i	29.3*	i	i	i	i
O=C(Nc1nnc(-c2ccc3c(c2)CCCC3)o1)c1ccccc1	i	i	0.95	i	i	27.5*	140.0%*	i	i	51.5*
CC(Oc1ccccc1)C(=O)Nc1nnc(S(=O)(=O)N(C)c2ccccc2)s1 (centres undefined)	i	i	-1.96	i	i	29*	95.2%*	i	i	45.8*
Cc1ccccc1OCC(=O)NNC(=S)NC(=O)c1ccco1	i	i	0.02	i	i	71*	326.5%*	i	i	62.5*
Nc1nc(-c2ccc3c(c2)CCO3)cs1	i	i	0.25	i	i	38.5*	175.4%*	i	i	i
CCN(CC(=O)Nc1ccc(NC(C)=O)cc1)C(=O)c1n[nH]c(=O)c2ccccc12	i	i	-1.07	i	i	i	/	/	/	/
CCOC(=O)C1(CC2CCCCO2)CCN(Cc2cc3ccccc3[nH]2)CC1 (centres undefined)	i	i	-2.18	i	i	113*	650.5%*	i	i	95*
CC1(c2ccccc2)CC(C)(C)N2C(=O)C(=O)c3cccc1c32 (centres undefined)	i	i	-2.11	i	i	28.8*	i	i	i	i
O=C1Cc2cc(S(=O)(=O)N3CCN(c4cccc(Cl)c4)CC3)ccc2N1	i	i	1.96	i	i	i	/	/	/	/
CC(=O)N1CCOc2ccc(S(=O)(=O)Nc3ccc(Cl)cn3)cc21	i	i	0.95	i	i	i	/	/	/	/
COc1cc(CC(=O)OCC(=O)Nc2ncc(Cl)cc2Cl)cc(OC)c1OC	i	i	-1.06	i	i	i	/	/	/	/
O=c1c2ccccc2sn1-c1ccccc1	i	i	-1.44	i	i	41*	229.0%*	i	i	49.1*
